Consider 15 compounds from ChEMBL document CHEMBL1156265, “Furo[2,3-b]pyridine-based cannabinoid-1 receptor inverse agonists: synthesis and biological evaluation. Part 1” (Bioorg Med Chem Lett, 2010).

Bounds are passed on as bounds.

Series [1] has as its target Cannabinoid receptor 1 (Homo sapiens, UniProt P21554). The experiment in a line: Inhibition of human CB1 receptor.
For series [2], the target named is Cannabinoid receptor 2 (Homo sapiens, UniProt P34972). The experiment in a line: Inhibition of human CB2 receptor.
Series [3] is described as follows: Drug level in rat brain at 1 mg/kg, iv after 4 hrs. The class given is ADME, organism-based. Set-up: dose 1 mg/kg, route intravenous. The note with it: read-out: Drug uptake.
The nature of series [4]: Metabolic stability in monkey liver microsomes assessed as compound remaining after 60 mins. The class given is ADME, Macaca fascicularis, Microsome. The note with it: cynomolgus monkey, read-out: Activity. The method, boiled down:
(§1)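 Liver microsomes (monkey, human, rat, dog) were incubated with compound for 60 min. The read-out was percent parent remaining over the incubation time course.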

Series [5] in a line: Bioavailability in rhesus monkey. The settings on record: in vivo. In kind it is ADME, organism-based, Macaca mulatta. The method, boiled down:
(§2)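 PK in dog and rhesus macaque. Bioavailability, plasma clearance (mL/min/kg) and terminal half-life derived from plasma drug levels.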

Series [6] is described as follows: Half life in rhesus monkey. In kind it is ADME, organism-based, Macaca mulatta. The note with it: in vivo. The method, boiled down:
as §2

The nature of series [7]: Plasma clearance in rhesus monkey. In kind it is ADME, organism-based, Macaca mulatta. Summed up: as §2
Series [8] can be described thus: Half life in dog. The settings on record: in vivo. In kind it is ADME, organism-based, Canis lupus familiaris. Summed up: as §2
The subject of series [9] is Rattus norvegicus. The experiment in a line: Reduction of body weight in DIO rat assessed as weight change at 1 mg/kg, po after 18 hrs. In kind it is functional. The method, boiled down: (§3)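 Acute study in diet-induced obese rats. A single oral dose was given and rats were monitored for 18 h. Food intake suppression and body weight change were measured relative to vehicle-treated controls.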

The nature of series [10]: Drug level in rat plasma at 1 mg/kg, iv after 4 hrs. In kind it is ADME, organism-based. More on the design: dose 1 mg/kg, route intravenous. The settings on record: read-out: Drug uptake.
The subject of series [11] is Rattus norvegicus. The experiment in a line: Suppression of food intake in DIO rat at 1 mg/kg, po relative to control. The class given is functional. Summed up:
as §3

Series [12] is described as follows: Lipophilicity, log D of the compound. The class given is physicochemical. The settings on record: HPLC, pH 7.3.
The nature of series [13]: Stability in phosphate buffer exposed to air assessed as degradation at pH 7.4 after 40 hrs. The class given is physicochemical. The note with it: read-out: Activity. Summed up: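 The compound was held in aqueous pH 7.4 phosphate buffer exposed to air for 40 h. The read-out was percent of material degraded to other products.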
Series [14] can be described thus: Plasma clearance in rat. The class given is ADME, organism-based.
Series [15] is described as follows: Bioavailability in rat. In kind it is ADME, organism-based. The note with it: in vivo.
A short description of series [16]: Metabolic stability in rat bile assessed as total recovery at 2 mg/kg, iv after 5 days. The note with it: in vivo, 120 h. In kind it is ADME, organism-based. More on the design: dose 2 mg/kg, route intravenous. The method, boiled down:
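Radioactivity was collected in bile and urine for 120 h and expressed as percent of dose recovered.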

A short description of series [17]: Metabolic stability in human liver microsomes assessed as compound remaining after 60 mins. The class given is ADME, Microsome. The settings on record: read-out: Activity. The method, boiled down:
as §1

In series [18] the test system is Rattus norvegicus. The series can be described thus: Reduction of body weight in DIO rat assessed as weight change at 1 mg/kg, po daily measured 18 hrs post dose on day 14. In kind it is functional. Summed up: (§4)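 Chronic study in diet-induced obese rats with daily oral dosing at 1 mg/kg (for some compounds 0.1 and 0.3 mg/kg as well). Body weight change and cumulative food intake suppression were measured relative to vehicle. The 14-day study ended 18 h after the day-14 dose; one study ended on day 13.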

A short description of series [19]: Plasma clearance in dog. In kind it is ADME, organism-based, Canis lupus familiaris. Summed up: as §2
In series [20] the test system is Rattus norvegicus. The experiment in a line: Suppression of food intake in DIO rat at 1 mg/kg, po measured 18 hrs post dose on day 14 relative to control.
Series [21] is described as follows: Bioavailability in dog. The class given is ADME, organism-based, Canis lupus familiaris. The note with it: in vivo. The method, boiled down: as §2
Series [22] is described as follows: Ratio of drug level in brain to plasma in rat at 1 mg/kg, iv after 4 hrs. The class given is ADME, organism-based. Set-up: dose 1 mg/kg, route intravenous.
The nature of series [23]: Half life in rat. In kind it is ADME, organism-based. The note with it: in vivo.
For series [24], the system named is Rattus norvegicus. The experiment in a line: Reduction of body weight in rat at 1 mg/kg, po after 13 days relative to control. The class given is functional. More on the design: scale not given: the % may be the effect or the level left. Summed up: as §4
The subject of series [25] is Rattus norvegicus. The series can be described thus: Suppression of food intake in DIO rat at 3 mg/kg relative to control. The class given is functional.
Series [26] in a line: Half life in rat at 3 mg/kg. The note with it: in vivo. More on the design: dose 3 mg/kg. The class given is ADME, organism-based.

Cannabinoid receptor 2, sequence (P34972 whole entry): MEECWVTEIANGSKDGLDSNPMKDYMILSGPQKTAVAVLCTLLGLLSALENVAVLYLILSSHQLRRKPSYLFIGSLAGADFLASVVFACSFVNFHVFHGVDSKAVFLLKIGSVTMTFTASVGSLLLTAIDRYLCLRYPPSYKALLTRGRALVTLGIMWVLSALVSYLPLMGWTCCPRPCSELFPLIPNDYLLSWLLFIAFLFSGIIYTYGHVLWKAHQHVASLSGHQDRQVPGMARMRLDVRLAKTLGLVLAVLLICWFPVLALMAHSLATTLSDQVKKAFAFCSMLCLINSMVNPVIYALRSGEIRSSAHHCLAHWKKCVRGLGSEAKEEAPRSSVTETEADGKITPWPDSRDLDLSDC
Cannabinoid receptor 1, sequence (P21554 whole entry): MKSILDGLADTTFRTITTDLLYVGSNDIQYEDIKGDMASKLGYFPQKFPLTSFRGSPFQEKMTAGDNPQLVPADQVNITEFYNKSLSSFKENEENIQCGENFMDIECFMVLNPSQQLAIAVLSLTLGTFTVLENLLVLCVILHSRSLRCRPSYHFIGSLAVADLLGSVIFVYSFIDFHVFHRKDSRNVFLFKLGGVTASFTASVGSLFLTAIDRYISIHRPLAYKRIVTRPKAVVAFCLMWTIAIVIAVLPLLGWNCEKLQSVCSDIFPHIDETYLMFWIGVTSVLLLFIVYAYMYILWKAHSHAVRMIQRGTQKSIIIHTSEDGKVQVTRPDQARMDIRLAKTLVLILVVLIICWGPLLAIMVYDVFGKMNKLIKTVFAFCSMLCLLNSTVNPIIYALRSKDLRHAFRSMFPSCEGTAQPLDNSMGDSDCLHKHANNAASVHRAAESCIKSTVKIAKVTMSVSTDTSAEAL

For the compound `CC(C)C(=O)c1oc2nc(-c3ccccc3Cl)c(-c3ccc(Cl)cc3)cc2c1N`, the concentration for half-maximal inhibition (IC50) in series [1] was found to be 0.0017 µM; in series [2] it was 1.3 µM.

As for `CC(C)(C)C(=O)c1oc2nc(-c3ccc(Cl)cc3Cl)c(-c3ccc(Cl)cc3)cc2c1N`, the concentration at 4 h in series [3] and in [10] was 220 nM in each case. The figures for the remaining at 1 h in series [4] and in [17] were 25% and 100%, respectively. For the same compound, the bioavailability is 11% in [5], 59% in series [15] and 63% in [21]. Besides, the results for the half-life in [6], in series [8] and in series [23] were 2.4 h, 7.9 h and 4.2 h, respectively. The clearance in series [7] worked out at 29 mL/min/kg; in series [14], 5.6 mL/min/kg; in [19], 7.3 mL/min/kg. For the same compound, the Activity in series [9] is on record as -5 g; in series [11] it was 53%; in series [16], 41%; in series [18], -3 g; in series [20], 19%; in series [24] it was 5.3%. Moreover, the logD in series [12] came to 6.7. For the same compound, the degraded at 40 h in series [13] was 40%. The IC50 turned out to be 0.0055 µM in series [1] and 0.44 µM in series [2]. In addition, the partition ratio (Kp) at 4 h in [22] worked out at 1.

With `CNCC(=O)Nc1c(C(=O)C(C)(C)C)oc2nc(-c3ccccc3Cl)c(-c3ccc(Cl)cc3)cc12`, the figures for the half-inhibitory concentration (IC50) in series [1] and in series [2] were 0.0012 µM and 3.3 µM, respectively.

In the case of `CC(=O)c1oc2nc(-c3ccc(Cl)cc3Cl)c(-c3ccc(Cl)cc3)cc2c1N`, the IC50 in [1] came to 0.056 µM; in series [2] it was 1 µM.

Turning to `CC(C)(O)C(=O)c1oc2nc(-c3ccccc3Cl)c(-c3ccc(Cl)cc3)cc2c1N`, the figures for the half-maximal inhibitory concentration (IC50) in [1] and in series [2] were 0.02 µM and 2.1 µM, respectively.

`CCC(=O)c1oc2nc(-c3ccc(Cl)cc3Cl)c(-c3ccc(Cl)cc3)cc2c1N`: the IC50 amounted to 0.017 µM in series [1] and 0.36 µM in [2].

As to `CC(C)(C)C(=O)c1oc2nc(-c3ccccc3Cl)c(-c3ccc(Cl)cc3)cc2c1NC(=O)CO`, the concentration at 4 h came to 86 nM in series [3] and 49 nM in [10]. For the same compound, the half-life in [8] is 11 h; in [23] it was 3.5 h. Besides, the Activity in series [9] is -6 g; in [11] it was 24%; in series [18] it was -19 g; in [20], 19%; in [24], 6%. This compound also showed a logD in series [12] of 6. Further, the clearance in series [14] is 10 mL/min/kg; in [19], 3 mL/min/kg. The IC50 in series [1] is 0.0012 µM; in series [2], 3.4 µM. Besides, the bioavailability in series [15] amounted to 32%; in series [21] it was 42%. In addition, in series [22], the concentration ratio (Kp) at 4 h is 1.8.

On to `CC(=O)Nc1c(C(=O)C(C)(C)C)oc2nc(-c3ccccc3Cl)c(-c3ccc(Cl)cc3)cc12`, for which the 50% inhibitory concentration (IC50) is 0.00058 µM in series [1] and greater than 2 µM in series [2].

In the case of `CN(C)C(=O)Nc1c(C(=O)C(C)(C)C)oc2nc(-c3ccccc3Cl)c(-c3ccc(Cl)cc3)cc12`, the concentration for half-maximal inhibition (IC50) is 0.00039 µM in series [1] and 1.97 µM in series [2].

For `CC(C)(C)C(=O)c1oc2nc(-c3ccccc3Cl)c(-c3ccc(Cl)cc3)cc2c1N`, the results for the concentration at 4 h in series [3] and in series [10] were 290 nM and 130 nM, respectively. In addition, the figures for the Activity in series [9] and in series [11] were -4 g and 33%, respectively. In series [14], this compound showed a clearance of 22 mL/min/kg. Moreover, the IC50 in series [1] was 0.0043 µM; in series [2], 1.9 µM. In addition, the bioavailability in series [15] amounted to 100%. Moreover, in series [22], the concentration ratio (Kp) at 4 h came to 2.3. This compound had a half-life in [23] of 2.8 h.

As to `CC(C)C(=O)c1oc2nc(-c3ccccc3Cl)c(-c3ccc(Cl)cc3)cc2c1NC(=O)CO`, the concentration at 4 h in series [3] was determined as 150 nM; in series [10] it was 160 nM. Further, the half-life was 52 h in series [8] and 3.3 h in series [23]. Besides, the Activity in [9] was -7 g; in series [11] it was 37%. The clearance in [14] amounted to 20 mL/min/kg; in series [19] it was 4.9 mL/min/kg. The IC50 in series [1] came out at 0.0004 µM; in series [2], 5.1 µM. The values for the bioavailability in [15] and in [21] were 38% and 31%, respectively. In addition, in series [22], the concentration ratio (Kp) at 4 h was determined as 0.94.

As for `CC(=O)Nc1c(C(C)=O)c(=O)n(C)c2nc(-c3ccc(Cl)cc3Cl)c(-c3ccc(Cl)cc3)cc12` [NAPHTHYRIDINONE], the Activity in series [25] is listed as -68%. In addition, the half-life in series [26] is greater than 8 h.

Regarding `Nc1c(C(=O)c2ccccc2)oc2nc(-c3ccc(Cl)cc3Cl)c(-c3ccc(Cl)cc3)cc12`, the IC50 turned out to be 0.0035 µM in [1] and 0.44 µM in series [2].

In the case of `CCC(=O)c1oc2nc(-c3ccccc3Cl)c(-c3ccc(Cl)cc3)cc2c1N`, the IC50 in series [1] was determined as 0.013 µM; in series [2], 1 µM.

For the compound `CC(C)C(=O)c1oc2nc(-c3ccc(Cl)cc3Cl)c(-c3ccc(Cl)cc3)cc2c1N`, the IC50 in series [1] was determined as 0.0019 µM; in series [2], 0.64 µM.
